From ChEMBL document CHEMBL4052637, “Discovery and Characterization of R/S-N-3-Cyanophenyl-N'-(6-tert-butoxycarbonylamino-3,4-dihydro-2,2-dimethyl-2H-1-benzopyran-4-yl)urea, a New Histone Deacetylase Class III Inhibitor Exerting Antiproliferative Activity against Cancer Cell Lines” (J Med Chem, 2017)
The source made the active and inactive calls. No cut-off for these calls is given here.

Legend:
[1] = target: T1, NAD-dependent protein deacetylase sirtuin-1 (Homo sapiens, UniProt Q96EB6); assay: Inhibition of N-terminal His-tagged recombinant human SIRT-1 expressed in Escherichia coli using Fluor-de-Lys-SIRT1 as substrate after 15 mins by fluorescence assay
T1 sequence (Q96EB6 whole entry): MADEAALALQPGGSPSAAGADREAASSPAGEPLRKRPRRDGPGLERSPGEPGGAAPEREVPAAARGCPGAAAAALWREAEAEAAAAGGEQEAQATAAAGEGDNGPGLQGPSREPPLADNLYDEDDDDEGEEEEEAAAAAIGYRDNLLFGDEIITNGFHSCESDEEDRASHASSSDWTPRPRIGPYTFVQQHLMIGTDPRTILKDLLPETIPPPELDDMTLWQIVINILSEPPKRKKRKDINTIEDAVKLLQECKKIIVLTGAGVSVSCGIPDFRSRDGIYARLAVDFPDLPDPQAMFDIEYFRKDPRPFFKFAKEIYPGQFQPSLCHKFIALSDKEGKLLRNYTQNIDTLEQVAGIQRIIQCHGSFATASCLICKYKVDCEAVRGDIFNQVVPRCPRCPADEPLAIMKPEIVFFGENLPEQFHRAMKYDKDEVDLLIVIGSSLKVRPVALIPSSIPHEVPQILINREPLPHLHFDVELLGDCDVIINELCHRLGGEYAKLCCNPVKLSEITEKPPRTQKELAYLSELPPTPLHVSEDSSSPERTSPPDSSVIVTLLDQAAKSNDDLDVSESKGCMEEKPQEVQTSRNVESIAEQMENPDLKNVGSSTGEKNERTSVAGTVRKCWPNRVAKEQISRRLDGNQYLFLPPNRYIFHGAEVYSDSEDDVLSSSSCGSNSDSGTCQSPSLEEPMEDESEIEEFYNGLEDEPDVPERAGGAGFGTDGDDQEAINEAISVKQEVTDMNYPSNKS

[2] = target: T2, NAD-dependent protein deacetylase sirtuin-2 (Homo sapiens, UniProt Q8IXJ6); assay: Inhibition of N-terminal His-tagged recombinant human SIRT-2 expressed in Escherichia coli using Fluor-de-Lys-SIRT1 as substrate after 15 mins by fluorescence assay
T2 sequence (Q8IXJ6 whole entry): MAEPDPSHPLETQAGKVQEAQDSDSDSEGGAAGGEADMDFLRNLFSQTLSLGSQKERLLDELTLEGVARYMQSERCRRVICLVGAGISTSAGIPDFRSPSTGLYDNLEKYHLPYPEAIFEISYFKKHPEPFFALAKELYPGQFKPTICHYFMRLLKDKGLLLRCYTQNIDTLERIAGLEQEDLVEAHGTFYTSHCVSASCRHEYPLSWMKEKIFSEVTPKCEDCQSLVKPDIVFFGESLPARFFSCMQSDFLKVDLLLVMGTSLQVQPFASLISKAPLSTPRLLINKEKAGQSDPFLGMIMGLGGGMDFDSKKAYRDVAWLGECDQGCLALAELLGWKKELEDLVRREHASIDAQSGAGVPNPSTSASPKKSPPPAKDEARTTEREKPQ

Hs 683 [3] = assay: Antiproliferative activity against human Hs683 cells after 72 hrs by MTT assay; format: functional, cell-based; conditions: Hs 683, 72 h
In short: (§1)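 MTT assay: cells in RPMI 1640 with 10% heat-inactivated FCS at 37 °C and 5% CO2 were seeded 24 h before treatment. They were exposed 72 h to compound at 0.01–100 μM, with DMSO as solvent.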

T98G = assay: Antiproliferative activity against human T98G cells after 72 hrs by MTT assay; format: functional, cell-based; in short: as §1
[4] = Antiproliferative activity against human U373 cells after 72 hrs by MTT assay; format: functional, cell-based, U-373MG ATCC; conditions: U373 MG; in short: as §1
Hs 683 [5] = assay: Cell cycle arrest in human Hs683 cells assessed as accumulation at G1 phase at IC50 after 24 to 48 hrs by propidium iodide staining-based flow cytometry; format: functional
In short: (§2)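 Cells were exposed to compound at the IC50 for each line from the 72 h MTT assay, or to a reference HDAC inhibitor at 2 μM. Cell cycle distribution was analyzed after 24 and 48 h. Results are mean ± SD of three independent experiments, with p values against control cells.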

Hs 683 [6] = assay: Cell cycle arrest in human Hs683 cells assessed as accumulation at sub-G1 phase at IC50 for MTT assay after 24 to 48 hrs by propidium iodide staining-based flow cytometry; format: functional; in short: as §2
U-373MG ATCC [7] = assay: Cell cycle arrest in human U373 cells assessed as accumulation at sub-G1 phase at IC50 for MTT assay after 24 to 48 hrs by propidium iodide staining-based flow cytometry; format: functional; in short: as §2
Hs 683 [8] = assay: Cell cycle arrest in human Hs683 cells assessed as accumulation at G2/M phase at IC50 after 24 to 48 hrs by propidium iodide staining-based flow cytometry; format: functional; in short: as §2
U-373MG ATCC [9] = assay: Cell cycle arrest in human U373 cells assessed as accumulation at G2/M phase at IC50 after 24 to 48 hrs by propidium iodide staining-based flow cytometry; format: functional; in short: as §2
[10] = Selectivity index, ratio of IC50 for mouse astrocytes to IC50 for human T98G cells
[11] = Selectivity index, ratio of IC50 for mouse astrocytes to IC50 for human Hs683 cells
[12] = Selectivity index, ratio of IC50 for mouse astrocytes to IC50 for human U373 cells

SMILES	IC50 (Hs 683 [3]) [µM]	IC50 (T98G) [µM]	IC50 [4] [µM]	also measured
CC(C)OC(=O)Nc1ccc2c(c1)C(NC(=O)Nc1cccc(C#N)c1)CC(C)(C)O2 (configuration not stated)	–	–	–	IC50 [1]: 54.8 µM; IC50 [2]: 22.7 µM
COc1ccccc1NC(=O)NC1CC(C)(C)Oc2ccc(NC(=O)OC(C)(C)C)cc21 (racemic)	59	39	30	–
CC(C)(C)OC(=O)Nc1ccc2c(c1)C(NC(=O)Nc1cccc(CN)c1)CC(C)(C)O2 (racemic)	95	> 100	> 100	–
CC(C)(C)OC(=O)Nc1ccc2c(c1)C(NC(=O)Nc1ccccc1Cl)CC(C)(C)O2 (racemic)	34	88	59	–
COc1cccc(NC(=O)NC2CC(C)(C)Oc3ccc(NC(=O)OC(C)(C)C)cc32)c1 (racemic)	37	> 100	30	–
CC1(C)CC(NC(=O)Nc2cccc(C#N)c2)c2cc(N)ccc2O1 (racemic)	> 100	> 100	> 100	–
CC(C)(C)OC(=O)Nc1ccc2c(c1)C(NC(=O)Nc1cccc(N)c1)CC(C)(C)O2 (racemic)	91	> 100	97	–
CC(C)(C)OC(=O)Nc1ccc2c(c1)C(NC(=O)Nc1ccccc1C#N)CC(C)(C)O2 (racemic)	54	67	45	–
CCOC(=O)Nc1ccc2c(c1)C(NC(=O)Nc1cccc(C#N)c1)CC(C)(C)O2 (configuration not stated)	–	–	–	IC50 [1]: 109 µM; IC50 [2]: 51.1 µM
CC(NC(=O)c1ccccc1/N=C/c1c(O)ccc2ccccc12)c1ccccc1 (configuration not stated) [SIRTINOL]	33.9	–	39.3	Activity (Hs 683 [5]): Active; Activity (Hs 683 [6]): inactive; Activity (U-373MG ATCC [7]): inactive; Activity (Hs 683 [8]): Active; Activity (U-373MG ATCC [9]): Active
CC1(C)CC(NC(=S)Nc2ccc([N+](=O)[O-])cc2)c2cc(Cl)ccc2O1 (configuration not stated)	–	–	–	IC50 [1]: > 200 µM; IC50 [2]: > 200 µM
CC(C)(C)OC(=O)Nc1ccc2c(c1)C(NC(=O)Nc1cccc(Cl)c1)CC(C)(C)O2 (configuration not stated)	12	20	18	Ratio IC50 [10]: >12; Ratio IC50 [11]: >12; Ratio IC50 [12]: >12; IC50 [1]: 32.1 µM; IC50 [2]: 18.5 µM
COC(=O)Nc1ccc2c(c1)C(NC(=O)Nc1cccc(C#N)c1)CC(C)(C)O2 (configuration not stated)	–	–	–	IC50 [1]: 110 µM; IC50 [2]: 49.4 µM
CC(C)(C)OC(=O)Nc1ccc2c(c1)C(NC(=O)Nc1ccc(C#N)cc1)CC(C)(C)O2 (configuration not stated)	18	26	10	Ratio IC50 [10]: >10; Ratio IC50 [11]: >10; Ratio IC50 [12]: >10; IC50 [1]: 121 µM; IC50 [2]: 110 µM
CC(C)(C)OC(=O)Nc1ccc2c(c1)C(NC(=O)Nc1cccc(Br)c1)CC(C)(C)O2 (racemic)	18	26	22	–
CC(C)(C)OC(=O)Nc1ccc2c(c1)C(NC(=O)Nc1ccccc1C(F)(F)F)CC(C)(C)O2 (racemic)	–	–	> 100	–
CC(C)(C)OC(=O)Nc1ccc2c(c1)C(NC(=O)Nc1ccccc1[N+](=O)[O-])CC(C)(C)O2 (racemic)	13	22	12	Ratio IC50 [10]: >10; Ratio IC50 [11]: >10; Ratio IC50 [12]: >10
CC(C)(C)OC(=O)Nc1ccc2c(c1)C(NC(=O)Nc1ccc(C(F)(F)F)cc1)CC(C)(C)O2 (racemic)	11	15	10	Ratio IC50 [10]: >10; Ratio IC50 [11]: >10; Ratio IC50 [12]: >10
CC(C)(C)OC(=O)Nc1ccc2c(c1)C(NC(=O)Nc1cccc(F)c1)CC(C)(C)O2 (racemic)	19	26	20	–
NC(=O)C1CCCc2c1[nH]c1ccc(Cl)cc21 (configuration not stated)	116	–	157	Activity (Hs 683 [5]): Active; Activity (Hs 683 [6]): inactive; Activity (U-373MG ATCC [7]): inactive
CC(C)(C)OC(=O)Nc1ccc2c(c1)C(NC(=O)Nc1ccc([N+](=O)[O-])cc1)CC(C)(C)O2 (racemic)	20	26	24	–
COc1ccc(NC(=O)NC2CC(C)(C)Oc3ccc(NC(=O)OC(C)(C)C)cc32)cc1 (racemic)	62	49	33	–
CC(C)(C)OC(=O)Nc1ccc2c(c1)C(NC(=O)Nc1ccc(Cl)cc1)CC(C)(C)O2 (configuration not stated)	26	26	22	–
CC(C)(C)OC(=O)Nc1ccc2c(c1)C(NC(=O)Nc1cccc([N+](=O)[O-])c1)CC(C)(C)O2 (racemic)	16	7	1	Ratio IC50 [10]: <5; Ratio IC50 [11]: <5; Ratio IC50 [12]: <5; IC50 [1]: > 200 µM; IC50 [2]: 99.8 µM
CC(C)(C)OC(=O)Nc1ccc2c(c1)C(NC(=O)Nc1cccc(C(F)(F)F)c1)CC(C)(C)O2 (racemic)	9	21	9	Ratio IC50 [10]: <2; Ratio IC50 [11]: <2; Ratio IC50 [12]: <2
CC1(C)CC(NC(=O)Nc2cccc(C#N)c2)c2ccccc2O1 (racemic)	31	32	38	–
N#C/C(=C\c1ccc(-c2cc(Cl)ccc2Cl)o1)C(=O)Nc1cccc2ncccc12	80.2	–	47.6	IC50 [1]: 98.1 µM; Activity (Hs 683 [6]): Active; Activity (U-373MG ATCC [7]): Active; Activity (Hs 683 [8]): Active; Activity (U-373MG ATCC [9]): Active
CC1(C)CC(NC(=O)Nc2cccc(C#N)c2)c2cc(NC=O)ccc2O1 (racemic)	> 100	> 100	> 100	–
